Source: ChEMBL document CHEMBL1641530, “Silanetriols as in vitro inhibitors for AChE” (Bioorg Med Chem Lett, 2011)
Active and inactive are the calls of the source. The calls are words filed in the database; no cut-off is given here.

How the values were obtained:
[1] = biological target: Acetylcholinesterase (Electrophorus electricus) (UniProt O42275); experiment: Inhibition of Electrophorus electricus AChE at 100 uM by Ellman's method relative to control
Summary of the method: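 Modified colorimetric Ellman assay: AChE hydrolyses acetylthiocholine to thiocholine. Final compound concentration 100 µM, read after 15 min. […] Mean ± SEM of at least eight independent experiments.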

[2] = test system: MRC5; experiment: Cytotoxicity against human MRC5 after 45 hrs by XTT proliferation assay; format: functional, cell-based
Summary of the method: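 Human fetal lung fibroblasts (MRC-5) treated with compound, then XTT added at 1, 15 and 41 h. Dehydrogenase cleavage of XTT to orange formazan ran for 4 h and was read photometrically at two wavelengths. Viability is given relative to solvent-only cells. For the 15 h figure, mean ± SEM of at least six independent experiments.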

[3] = biological target: Acetylcholinesterase (Electrophorus electricus) (UniProt O42275); experiment: Irreversible inhibition of Electrophorus electricus AChE by Ellman's method
Summary of the method: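 Reversibility was probed by following AChE inhibition over time in the modified Ellman assay (acetylthiocholine substrate). Activity is referred to solvent control. Mean ± SEM of at least eight independent experiments.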

[4] = biological target: Acetylcholinesterase (Electrophorus electricus, UniProt O42275); experiment: Inhibition of Electrophorus electricus AChE by Ellman's method
Sequence of Acetylcholinesterase (O42275 whole entry): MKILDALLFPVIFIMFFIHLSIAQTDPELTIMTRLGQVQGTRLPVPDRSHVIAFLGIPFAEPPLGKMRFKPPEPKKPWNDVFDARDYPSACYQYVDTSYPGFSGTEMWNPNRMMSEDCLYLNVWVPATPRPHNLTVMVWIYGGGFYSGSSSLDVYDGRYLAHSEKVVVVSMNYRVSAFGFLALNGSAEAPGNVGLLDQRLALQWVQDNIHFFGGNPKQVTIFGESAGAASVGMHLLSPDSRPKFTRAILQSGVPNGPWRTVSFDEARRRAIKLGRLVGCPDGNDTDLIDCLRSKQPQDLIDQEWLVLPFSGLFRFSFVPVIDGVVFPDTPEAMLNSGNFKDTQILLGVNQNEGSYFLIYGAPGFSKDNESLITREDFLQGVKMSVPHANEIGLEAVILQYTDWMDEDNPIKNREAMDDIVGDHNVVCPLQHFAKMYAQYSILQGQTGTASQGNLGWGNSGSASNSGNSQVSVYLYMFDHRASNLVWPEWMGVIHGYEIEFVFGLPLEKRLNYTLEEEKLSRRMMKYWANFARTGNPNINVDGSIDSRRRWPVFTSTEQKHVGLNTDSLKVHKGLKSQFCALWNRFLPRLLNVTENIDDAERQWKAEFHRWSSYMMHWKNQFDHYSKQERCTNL
Summary of the method: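 Ellman-type colorimetric assay with acetylthiocholine as substrate. Four concentrations between 30 and 300 µM were tested, inhibition taken as % of solvent control, and IC50 derived from the concentration–inhibition plot. Mean ± standard deviation of at least eight independent experiments.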

Sequence of Acetylcholinesterase (Electrophorus electricus) (O42275 24-633 limits assumed): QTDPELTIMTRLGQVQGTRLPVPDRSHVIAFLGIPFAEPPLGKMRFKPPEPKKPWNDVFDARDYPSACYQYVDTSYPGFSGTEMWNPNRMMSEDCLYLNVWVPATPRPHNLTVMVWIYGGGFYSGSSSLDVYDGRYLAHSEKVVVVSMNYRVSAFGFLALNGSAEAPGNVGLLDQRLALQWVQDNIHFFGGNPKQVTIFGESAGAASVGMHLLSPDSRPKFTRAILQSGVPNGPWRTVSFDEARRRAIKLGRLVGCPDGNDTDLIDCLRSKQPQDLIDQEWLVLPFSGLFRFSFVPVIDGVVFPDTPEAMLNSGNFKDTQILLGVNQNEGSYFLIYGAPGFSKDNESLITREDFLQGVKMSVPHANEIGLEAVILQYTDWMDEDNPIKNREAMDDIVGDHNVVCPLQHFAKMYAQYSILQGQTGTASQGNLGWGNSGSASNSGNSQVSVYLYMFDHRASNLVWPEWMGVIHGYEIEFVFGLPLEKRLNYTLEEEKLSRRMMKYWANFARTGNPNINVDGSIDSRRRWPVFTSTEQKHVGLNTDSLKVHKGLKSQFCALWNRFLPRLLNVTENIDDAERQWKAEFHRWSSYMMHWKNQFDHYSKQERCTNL

| Structure (SMILES) | inhibition [1] [%] | Activity [2] | inhibition [3] | IC50 [4] [µM] |
| --- | --- | --- | --- | --- |
| CCC(C)(C)[Si](O)(O)O | 10 | inactive | inactive |  |
| O[Si](O)(O)C1CCCCC1 [CYCLOHEXYLSILANETRIOL] | 45 | inactive | inactive | 121 |
| Cc1cc(C)c(-c2cccc(-c3c(C)cc(C)cc3C)c2[Si](O)(O)O)c(C)c1 | 12 | inactive | inactive |  |
